# Source: PMC7041979 (The Journal of Veterinary Medical Science, 2019)
# What was measured:
# [1] = type: in vitro ADME, rat; conditions: for detection of ZON metabolite in mucosal and serosal buffers: LC-MS/MS
# Procedure, shortened: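 Everted 10 cm segments from male, nonpregnant female and gestation day 18–19 pregnant Sprague-Dawley rats: three small-intestine parts plus distal colon. Krebs Ringer bicarbonate, pH 7.4, 95% O₂/5% CO₂, 37°C. Mucosal 25 ml; serosal 25 ml circulated at 5 ml/min. Test compound 10 µM mucosal; both sides sampled 0–60 min. Negative-ESI LC-MS/MS against bile-derived glucuronide standards; mean ± S.D., six experiments.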
# [2] = test system: cell viability; conditions: 10 µM, in vitro; cited from earlier work
# [3] = after oral exposure, estimated; cited from earlier work
# [4] = test system: estrogenic activity; conditions: cited from earlier work
# [5] = ZON 10 µM, 60 min, female colon
# [6] = ZON 10 µM, 60 min, female proximal intestine
# [7] = ZON 10 µM, 60 min, pregnant female proximal intestine
molecule,measurement,setting,value
"C[C@H]1CCCC(=O)CCCCCc2cc(O)cc(O)c2C(=O)O1 [ZAN, Zearalanone]",detection of ZON metabolite in mucosal and serosal buffers,"[1]; ZON 10 µM, 60 min",too low to quantify
"C[C@H]1CCCC(=O)CCC/C=C/c2cc(O)cc(O)c2C(=O)O1 [ZON, Zearalenone]",effect on cell viability,[2],not to affect cell viability
same,rate of disappearance of ZON from the mucosal compartment,"[1]; ZON 10 µM in mucosal buffer, all segments",100 to 200 nmol/h
same,amount of ZON transported from the mucosal side to the serosal side,"[1]; ZON 10 µM, 60 min incubation, distal colon (highest)",approximately 2 nmol
same,"recovery at 60 min, 10 µM","[1]; both, rat, pH 7.4",> 80%
same,ZON uptake,[3],80–85%
"CC1CCCC(=O)CCCC=Cc2cc(OC3OC(C(=O)O)C(O)C(O)C3O)cc(OC3OC(C(=O)O)C(O)C(O)C3O)c2C(=O)O1 (stereo not drawn) [zearalenone diglucuronide, Zearalenone diglucuronide]",detection of ZON metabolite in mucosal and serosal buffers,"[1]; ZON 10 µM, 60 min",too low to quantify
"C[C@H]1CCC[C@H](O)CCC/C=C/c2cc(O)cc(O)c2C(=O)O1 [α-ZOL, α-Zearalenol]",estrogenic activity relative to ZON,[4],three times more potent
same,α-ZOL transport to the mucosal side relative to transport to the serosal side,"[1]; ZON 10 µM, 60 min",approximately 6 times
same,α-ZOL mucosal excretion,"[1]; ZON 10 µM, 60 min, at most, over all segments",≤ 0.3 nmol
same,"α-ZOL transport to the serosal side, maximum","[1]; ZON 10 µM, 60 min, colon",approximately 0.05 nmol
"C[C@H]1CCC[C@@H](O)CCC/C=C/c2cc(O[C@@H]3O[C@H](C(=O)O)[C@@H](O)[C@H](O)[C@H]3O)cc(O)c2C(=O)O1 [α-ZOL-GA, α-Zearalenol glucuronide]","α-ZOL-GA mucosal excretion, minimum",[1]; [5],20.09 nmol
same,"α-ZOL-GA serosal transport, minimum",[1]; [6],2.84 nmol
same,"α-ZOL-GA serosal transport, maximum","[1]; ZON 10 µM, 60 min, pregnant female colon",36.15 nmol
same,"α-ZOL-GA mucosal excretion, maximum",[1]; [7],60.02 nmol
"C[C@H]1CCC[C@H](O)CCC/C=C/c2cc(O[C@@H]3O[C@H](C(=O)O)[C@@H](O)[C@H](O)[C@H]3O)cc(O)c2C(=O)O1 [β-ZOL-GA, β-Zearalenol glucuronide]",detection of ZON metabolite in mucosal and serosal buffers,"[1]; ZON 10 µM, 60 min",too low to quantify
Zearalenone glucuronide [ZON-GA],"ZON-GA mucosal excretion, minimum",[1]; [5],22.55 nmol
same,"ZON-GA serosal transport, maximum",[1]; [5],49.94 nmol
same,"ZON-GA serosal transport, minimum",[1]; [6],1.64 nmol
same,"ZON-GA mucosal excretion, maximum",[1]; [7],85.39 nmol
β-Zearalenol [β-ZOL],detection of ZON metabolite in mucosal and serosal buffers,"[1]; ZON 10 µM, 60 min",too low to quantify
